Laboratory results published in ChEMBL document CHEMBL4706514, “PSNCBAM-1 analogs: Structural evolutions and allosteric properties at cannabinoid CB1 receptor” (Eur J Med Chem, 2020).
The source made the active and inactive calls. No cut-off for these calls is given here.

Experiments:
[1] = biological target: Cannabinoid receptor 1 (Homo sapiens) (UniProt P21554); experiment: Positive allosteric modulation of human CB1 receptor expressed in CHO cell membranes assessed as increase in binding [3H]CP55940 to the receptor at 10 uM after 60 mins by liquid scintillation spectrometric method relative to control; settings: Cell membrane
In short: (§1)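 Membranes from CHO cells stably expressing human CB1 (50.0 µg protein/tube) incubated 60 min at 37 °C with [3H]CP55940 0.700 nM and compound 1 nM to 10 µM (from 10.00 mM DMSO stocks; 0.1% DMSO). Ended with ice-cold Tris buffer and vacuum filtration, six washes. Filters oven-dried, then scintillation counted. Six independent experiments in duplicate; one-sample t-test against zero.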

[2] = biological target: Cannabinoid receptor 1 (Homo sapiens) (UniProt P21554); experiment: Positive allosteric modulation of human CB1 receptor expressed in CHO cell membranes assessed as increase in binding [3H]CP55940 to the receptor up to 10 uM after 60 mins by liquid scintillation spectrometric method relative to control; settings: Cell membrane, filed as positive allosteric modulator, dose microM <=10, time 60.0 min; in short: as §1
[3] = biological target: Cannabinoid receptor 1 (Homo sapiens) (UniProt P21554); experiment: Inverse agonist activity at human CB1 receptor expressed in CHO cell membranes assessed as decrease in cellular response at 0.001 to 10 uM after 90 mins by [35S]-GTPgammaS binding based liquid scintillation spectrometric method relative to control; assay type: functional; set-up: scale not given: the % may be the effect or the level left; settings: Cell membrane, dose 0.001-10 µM
In short: (§2)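 Compound alone, 1 nM to 10 µM (from 10.00 mM DMSO stocks; 0.1% DMSO per tube), incubated 90 min at 30 °C with hCB1-CHO membranes (50.0 µg protein/tube). Buffer: 50 mM Tris, 10 mM MgCl2, 100 mM NaCl, 0.2 mM EDTA, 1 mM DTT, pH 7.4, with [35S]GTPγS 0.1 nM and GDP 30 µM. Read by filtration and scintillation counting. Response expressed as % change from vehicle basal stimulation. Six independent experiments, each in duplicate.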

[4] = biological target: Cannabinoid receptor 1 (Homo sapiens) (UniProt P21554); experiment: Positive allosteric modulation of human CB1 receptor expressed in CHO cell membranes assessed as increase in binding [3H]CP55940 to the receptor after 60 mins by liquid scintillation spectrometric method; settings: Cell membrane, filed as positive allosteric modulator, dose 1-10000 nM; in short: as §1
[5] = biological target: Cannabinoid receptor 1 (Homo sapiens) (UniProt P21554); experiment: Negative allosteric modulation of human CB1 receptor expressed in CHO cell membranes assessed as decrease in CP55940-induced agonist activity at 1 uM after 90 mins by [35S]-GTPgammaS binding based liquid scintillation spectrometric method relative to control; assay type: functional; set-up: scale not given: the % may be the effect or the level left; settings: Cell membrane
In short: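 Test compound held fixed at 1 µM (from 10.00 mM DMSO stock) against CP55940 0.1 nM to 1 µM. Incubated with hCB1-CHO membranes (50.0 µg protein/tube, 0.1% DMSO) for 90 min at 30 °C, with [35S]GTPγS 0.1 nM and GDP 30 µM in Tris/MgCl2/NaCl/EDTA/DTT buffer, pH 7.4. Bound label filtered and counted. Data taken as % change over vehicle basal; mean of six experiments in duplicate.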

[6] = biological target: Cannabinoid receptor 1 (Homo sapiens) (UniProt P21554); experiment: Inverse agonist activity at human CB1 receptor expressed in CHO cell membranes assessed as decrease in cellular response up to 10 uM after 90 mins by [35S]-GTPgammaS binding based liquid scintillation spectrometric method; assay type: functional; settings: Cell membrane, dose microM <=10, time 90.0 min; in short: as §2
[7] = biological target: Cannabinoid receptor 1 (Homo sapiens) (UniProt P21554); experiment: Inverse agonist activity at human CB1 receptor expressed in CHO cell membranes assessed as decrease in cellular response >1 uM after 90 mins by [35S]-GTPgammaS binding based liquid scintillation spectrometric method; assay type: functional; set-up: scale not given: the % may be the effect or the level left; settings: Cell membrane, dose microM >1, time 90.0 min; in short: as §2
[8] = biological target: Cannabinoid receptor 2 (Homo sapiens) (UniProt P34972); experiment: Binding affinity to human CB2 receptor expressed in CHO cell membranes assessed as displacement of [3H]CP55940 from the receptor > 1 uM after 60 mins by liquid scintillation spectrometric method; settings: Cell membrane, dose microM >1, time 60.0 min
[9] = biological target: Cannabinoid receptor 1 (Homo sapiens) (UniProt P21554); experiment: Inverse agonist activity at human CB1 receptor expressed in CHO cell membranes assessed as decrease in cellular response up to 1 uM after 90 mins by [35S]-GTPgammaS binding based liquid scintillation spectrometric method; assay type: functional; settings: Cell membrane, dose microM <=1, time 90.0 min; in short: as §2
[10] = biological target: Cannabinoid receptor 1 (Homo sapiens) (UniProt P21554); experiment: Positive allosteric modulation of human CB1 receptor expressed in CHO cell membranes assessed as increase in binding [3H]CP55940 to the receptor at 1 uM after 60 mins by liquid scintillation spectrometric method relative to control; settings: Cell membrane; in short: as §1
[11] = biological target: Cannabinoid receptor 1 (Homo sapiens) (UniProt P21554); experiment: Negative allosteric modulation of human CB1 receptor expressed in CHO cell membranes assessed as decrease in CP55940-induced agonist activity at 100 nM after 90 mins by [35S]-GTPgammaS binding based liquid scintillation spectrometric method; assay type: functional; settings: Cell membrane, filed as negative allosteric modulator
[12] = biological target: Cannabinoid receptor 2 (Homo sapiens) (UniProt P34972); experiment: Positive allosteric modulation of human CB2 receptor expressed in CHO cell membranes assessed as increase in binding [3H]CP55940 to the receptor at 0.001 to 10 uM after 60 mins by liquid scintillation spectrometric method; settings: Cell membrane, dose 0.001-10 µM
In short: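 Human CB2 stably expressed in CHO cells; membranes at 50.0 µg protein/tube with [3H]CP55940 0.700 nM and compound 1 nM to 10 µM (0.1% DMSO). Incubated 60 min at 37 °C, then filtered under vacuum with ice-cold Tris buffer and scintillation counted. Six independent experiments, each in duplicate.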

Cannabinoid receptor 1 (Homo sapiens), sequence (P21554 whole entry): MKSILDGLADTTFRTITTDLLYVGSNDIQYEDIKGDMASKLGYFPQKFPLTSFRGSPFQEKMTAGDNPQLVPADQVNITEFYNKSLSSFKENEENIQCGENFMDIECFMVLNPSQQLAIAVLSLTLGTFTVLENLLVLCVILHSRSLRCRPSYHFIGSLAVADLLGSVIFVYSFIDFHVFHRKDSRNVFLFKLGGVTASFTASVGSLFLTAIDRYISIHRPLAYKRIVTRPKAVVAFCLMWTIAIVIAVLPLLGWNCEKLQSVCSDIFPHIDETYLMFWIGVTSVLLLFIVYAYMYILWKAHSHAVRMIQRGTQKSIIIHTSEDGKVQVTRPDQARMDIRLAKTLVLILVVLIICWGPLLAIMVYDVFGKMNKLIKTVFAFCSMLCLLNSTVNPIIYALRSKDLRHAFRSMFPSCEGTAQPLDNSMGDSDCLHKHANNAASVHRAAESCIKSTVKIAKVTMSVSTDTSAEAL
Cannabinoid receptor 2 (Homo sapiens), sequence (P34972 whole entry): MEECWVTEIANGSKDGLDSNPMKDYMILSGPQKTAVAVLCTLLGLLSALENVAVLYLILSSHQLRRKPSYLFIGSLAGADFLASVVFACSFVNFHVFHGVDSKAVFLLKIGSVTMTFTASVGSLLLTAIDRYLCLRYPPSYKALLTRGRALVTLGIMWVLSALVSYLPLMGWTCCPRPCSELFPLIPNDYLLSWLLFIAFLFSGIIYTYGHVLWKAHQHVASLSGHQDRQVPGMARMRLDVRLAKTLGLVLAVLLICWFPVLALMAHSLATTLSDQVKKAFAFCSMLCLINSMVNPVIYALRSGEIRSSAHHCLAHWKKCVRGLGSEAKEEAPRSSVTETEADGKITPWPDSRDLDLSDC

Structure (SMILES) | Activity [2] | Activity [4] | Activity [5] | other results
O=C(CCc1ccc(Cl)cc1)Nc1cccc(-c2cccc(N3CCCC3)c2)c1 |  |  |  | Activity [1]: inactive
O=C(Nc1ccc(Cl)cc1)Nc1cccc(Nc2ccccc2)c1 | 90% | Dose-dependent effect |  | Activity [3]: 30%
O=C(Nc1ccc(Cl)cc1)Nc1cccc(Nc2cccc(N3CCCC3)n2)n1 | 60% | Dose-dependent effect | inactive | Activity [6]: inactive
O=C(Nc1ccc(F)cc1)Nc1cccc(-c2cccc(N3CCCC3)c2)c1 | 70% | Dose-dependent effect |  | Activity ([3]; filed as inverse agonist): 45%
O=C(Nc1ccc(Cl)cc1)Nc1cccc(Nc2ccccn2)c1 | 170% | Dose-dependent effect |  | Activity [3]: 30%
O=C(Nc1ccc(Cl)cc1)Nc1cccc(-c2cccc(N3CCCCC3)c2)c1 |  |  | 30% | Activity [7]: 30%; Displacement [8]: Active; Activity [9]: inactive; Activity [10]: 40%
O=C(Nc1ccc(Cl)cc1)Nc1cccc(Nc2cccc(N3CCCCC3)n2)n1 | 50% | Dose-dependent effect | inactive | Activity [6]: inactive
O=C(Nc1ccc(Cl)cc1)Nc1cccc(Nc2ccc(F)cc2)c1 | 90% | Dose-dependent effect | 30% | Activity [7]: 35%; Activity [11]: Active; Activity [12]: inactive; Activity [9]: inactive
